# Reference: paper PMC10288500 (ACS Bio & Med Chem Au, 2023)
# Key:
# [1] = molecular target: T1, TNFR2 (Homo sapiens, UniProt P20333); test: RelB transcription factor activity assay; type: cell-based; conditions: HUVEC cells, 250 nM, densitometry
# T1 sequence (P20333 23-461): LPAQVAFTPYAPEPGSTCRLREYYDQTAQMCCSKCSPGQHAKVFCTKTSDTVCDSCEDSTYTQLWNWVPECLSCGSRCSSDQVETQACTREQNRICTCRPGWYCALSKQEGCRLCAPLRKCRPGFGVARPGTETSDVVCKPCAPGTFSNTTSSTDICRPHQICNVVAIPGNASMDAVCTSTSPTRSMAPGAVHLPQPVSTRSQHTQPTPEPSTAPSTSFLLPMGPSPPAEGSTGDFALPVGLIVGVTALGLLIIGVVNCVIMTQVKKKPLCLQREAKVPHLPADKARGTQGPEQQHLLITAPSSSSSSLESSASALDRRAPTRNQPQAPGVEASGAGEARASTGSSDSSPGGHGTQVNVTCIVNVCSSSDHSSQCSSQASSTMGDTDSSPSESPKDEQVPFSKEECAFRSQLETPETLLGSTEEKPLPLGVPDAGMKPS
# Method in brief: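 HUVEC grown on gelatin-coated dishes in EGM-2 with 2% FBS, plated 1 million/well overnight, then transfected with 0.5 μg membrane TNF plasmid. After 6 h, medium replaced and compound (250 nM) added overnight. Lysates in native buffer, BCA, SDS–PAGE, immunoblotted for RelB; bands quantified by densitometry.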
# [2] = tested on: TRADD; test: TRADD-induced NF-κB activation assay; type: cell-based; conditions: HEK293 cells overexpressing TRADD, 0.01 to 500 nM, without TNF
# Method in brief: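 HEK293 (0.8 million/well, six-well) transfected with 1 μg NF-κB firefly reporter, 0.1 μg Renilla reporter, 1 μg TRADD plasmid and 0.4 μg empty vector (2.5 μg total); controls received empty vector instead of TRADD. Replated at 7500 cells/well after 3 h. Compound 0.01–500 nM or DMSO added 5 h later. Dual luciferase read 24 h post-treatment. Means ± SD, three experiments.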
# [3] = tested on: IL-1α-induced NF-κB activation; test: IL-1α-induced NF-κB activation assay; type: cell-based; conditions: HEK293 cells, IL-1α 10 ng/mL, 0.01 to 500 nM, 24 h
# Method in brief: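 HEK293 cells were transfected with NF-κB firefly/Renilla luciferase reporters and replated next day at 7500 cells/well in phenol red–free DMEM. Compound 0.01–500 nM or DMSO was incubated with or without IL-1α 10 ng/mL for 24 h at 37 °C. Sequential firefly and Renilla luminescence read with Dual-Glo reagents. Means ± SD of three experiments.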
# [4] = molecular target: T2, TNFR1 (Homo sapiens, UniProt P19438); test: IκB degradation assay; type: cell-based; conditions: HEK293 cells, 0.01 to 500 nM
# T2 sequence (P19438 30-455): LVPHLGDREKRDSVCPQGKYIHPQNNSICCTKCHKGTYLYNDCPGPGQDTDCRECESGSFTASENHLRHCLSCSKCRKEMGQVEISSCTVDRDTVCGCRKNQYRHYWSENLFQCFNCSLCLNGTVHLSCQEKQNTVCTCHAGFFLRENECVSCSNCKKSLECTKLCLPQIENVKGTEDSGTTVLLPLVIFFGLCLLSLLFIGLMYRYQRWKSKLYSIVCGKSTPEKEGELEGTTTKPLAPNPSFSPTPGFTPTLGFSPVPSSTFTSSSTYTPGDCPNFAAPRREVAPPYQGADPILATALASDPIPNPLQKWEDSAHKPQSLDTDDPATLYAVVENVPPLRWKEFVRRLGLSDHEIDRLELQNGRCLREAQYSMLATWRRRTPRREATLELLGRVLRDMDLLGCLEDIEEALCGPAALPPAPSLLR
# Method in brief: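 HEK293 seeded at 0.4 million/mL in six-well plates overnight, then given compound 0.01–500 nM or DMSO for 2 h, then TNF 10 ng/mL for 30 min. Lysis in native buffer with protease inhibitor, 30 min on ice; BCA. 80 μg protein run on SDS–PAGE, immunoblotted for IκBα and β-actin. Bands quantified by densitometry (n = 3).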
# [5] = Solubility by dynamic light scattering; type: physicochemical
# [6] = tested on: HEK293 cells; test: MTT cytotoxicity assay; type: cell-based; conditions: 0.0001 nM–10 μM, 24 h
# Method in brief: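 HEK293 plated at 7500 cells/well and grown 24 h at 37 °C, 5% CO2. Exposed to compound 0.0001 nM–10 μM for 24 h at 37 °C. Viability read by MTT on a multimode plate reader.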
# [7] = tested on: TNF; conditions: read-out: EC50, inhibition of NF-κB; cited from earlier work
SMILES,effect on membrane TNF-TNFR2-induced activation of RelB [1],effect on TRADD-induced NF-κB activation [2],effect on IL-1α-induced NF-κB activation [3],extent of inhibition of TNF-induced IκB degradation [4],aggregation by DLS at 200 μM [5],cytotoxicity (MTT) [6],EC50 [7] [nM]
COc1cc(C(=O)NS(=O)(=O)c2ccccc2C)ccc1Cc1cn(C)c2ccc(NC(=O)OC3CCCC3)cc12 [zafirlukast],minimal effect,little effect,failed to mitigate,partially inhibited,aggregation,No appreciable cytotoxicity,–
Cc1ccc(C)c(Cn2c(C(O)c3ccncc3)nc3ccc(-c4cnn(C)c4)cc32)c1 (stereo not shown) [UCB-9260],–,–,–,–,–,–,250
